# Source: PubChem
# KCNK9 inh = human KCNK9 channel inhibition | AID 488922 | Q9NPC2 | B-score at 10 µM | hit rate 1.2% among 310,000 | HEK293 KCNK9, FluxOR thallium flux fluorescence; active compounds read low;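 active = ratio B-score over 3 SD below the library mean, with starting fluorescence within 5 SD of its mean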;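 also: negative B-score means less thallium flux so channel inhibition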
# KCNQ1 block = human KCNQ1 channel inhibition | CHO-K1 KCNQ1, FluxOR thallium flux fluorescence; active compounds read high | B-score at 10 µM | hit rate 1.3% among 310,000;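 active = compounds whose thallium flux B-score, printed positive for inhibition, exceeds three library SD while starting fluorescence stays within three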;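 also: channel opened by potassium depolarization with thallium stimulus after 20 min compound exposure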
# Kir21 block = Kir2.1 (mouse) channel inhibition. B-score at 10 µM. hit rate 0.85% among 310,000. HEK293-Kir2.1, FluxOR thallium flux fluorescence; active compounds read low;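 active = fluorescence ratio B-score at or below minus 3 SD of library scores, with starting-brightness B-score within 2 SD, cut at about -4.2 in these data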;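 also: channel flux triggered by added potassium and thallium sulfate stimulus; B-score of peak minus minimum fluorescence over baseline after thallium stimulus; more negative B-score means stronger Kir2.1 block with less thallium influx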
# KCNQ1 pot = potentiates or activates the human KCNQ1 potassium channel. P51787. CHO-K1 KCNQ1, thallium flux FluxOR fluorescence; active compounds read high. B-score at 10 µM. hit rate 0.35% among 310,000. AID 2648;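 active = fluorescence ratio B-score, a plate-corrected score, at least three library SD, with initial intensity B-score within 5 SD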
#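 assay system = CHO-K1 cells stably expressing KCNQ1 | medium = assay buffer, equal DMSO in all wells | timing = 37 °C overnight plating, 90-min dark dye load, 20-min compound pretreatment | measured by = kinetic FluxOR thallium fluorescence, 10-s 1-Hz baseline, 110-s post-stimulus read | measure = fluorescence change relative to baseline, converted to B score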
# hERG rescue = compounds protecting human hERG from proarrhythmic drug block | CHO-hERG, FluxOR thallium flux, dofetilide IC70 present | Q12809 | AID 1511 | activation (rescue from dofetilide block), less the hit threshold, % at 10 µM | hit rate 0.51% among 310,000;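 active = activation above the mean of controls blocked by dofetilide plus 5 SD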;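 also: thallium influx through hERG after potassium depolarization seen as dye fluorescence rise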
# KCNK3 inh = human KCNK3 channel inhibition, primary screen. hit rate 0.84% among 340,000. O14649. AID 602410. CHO-KCNK3 thallium flux, FluxOR fluorescence; active compounds read low. B-score at 10 µM;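 active = B-score under library mean minus 4 SD, starting fluorescence ratio at most library mean plus 5 SD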;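 also: more negative B-score means stronger inhibition of thallium flux through KCNK3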
# Target sequence (O14649 whole entry, looked up): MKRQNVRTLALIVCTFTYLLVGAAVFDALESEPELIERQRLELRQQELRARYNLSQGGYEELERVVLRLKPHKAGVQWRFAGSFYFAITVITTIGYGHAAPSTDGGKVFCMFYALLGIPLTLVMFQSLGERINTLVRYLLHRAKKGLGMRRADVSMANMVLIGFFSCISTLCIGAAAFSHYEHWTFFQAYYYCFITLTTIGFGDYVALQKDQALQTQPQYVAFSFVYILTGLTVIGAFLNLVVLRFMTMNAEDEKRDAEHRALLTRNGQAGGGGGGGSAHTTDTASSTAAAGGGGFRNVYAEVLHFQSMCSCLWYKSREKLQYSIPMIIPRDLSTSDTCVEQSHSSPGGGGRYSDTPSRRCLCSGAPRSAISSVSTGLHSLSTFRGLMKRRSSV
# KCNK9 inh conf = confirmation of human KCNK9 potassium channel inhibitors; shares compounds with KCNK9 inh; HEK293 KCNK9 cells, FluxOR thallium flux fluorescence; inhibition, % at 10 µM; hit rate 43% among 4,900; AID 492992;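 active = thallium signal inhibited by more than 5 SD of the compound-free buffer control wells, on both duplicate plates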;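 also: 0% = assay buffer control wells without compound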
# Kir2-1 spec = mouse Kir2.1 off-target activity of KCNK9 modulators; shares compounds with KCNK9 inh; Kir2.1 cells, FluxOR thallium flux fluorescence; inhibition, % at 10 µM; hit rate 4% among 4,900;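 active = thallium signal drop more than 5 SD beyond the mean of the no-compound control wells, seen in both duplicate plates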;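 also: signal is fluorescence rise after thallium addition divided by baseline fluorescence; plate controls were assay buffer only for no effect and full block by chlorpromazine control for full effect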
# HEK293 Tl ctr = second check of KCNK9 modulator effects in non-induced HEK293 cells. shares compounds with KCNK9 inh. FluxOR thallium flux. inhibition, % at 10 µM. hit rate 40% among 4,900;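 active = thallium signal drop beyond 5 SD of the untreated control mean, on both duplicate plates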;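 also: plate controls were buffer only IC0 wells for no effect and SID17386958 at its maximal inhibitory level for full effect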
# * marks the source's active call; other numbers are inactive results; i = inactive; x = not tested or not shown. Shown are actives, neighbours in structure and some others; about 3.7% of the full set was active somewhere.
SMILES,KCNK9 inh,KCNQ1 block,Kir21 block,KCNQ1 pot,hERG rescue,KCNK3 inh,KCNK9 inh conf,Kir2-1 spec,HEK293 Tl ctr
Cc1nn(-c2ccccc2)c(N2CCCC2)c1/C=N/NC(=S)Nc1cc(C(F)(F)F)ccc1Cl,i,i,1.6,i,-11,i,x,x,x
O=C1c2ccccc2C2=Nc3ccccc3SC(c3ccc(Cl)cc3)C12 (stereo unspecified),-13*,i,0.01,i,-12,i,46%*,i,34%*
CCCn1c(N)c(C(=O)COC(=O)CCNS(=O)(=O)c2ccccc2F)c(=O)[nH]c1=O,i,i,0.04,i,-5,i,x,x,x
O=C(C1=C[C@H](c2ccc(C(F)(F)F)cc2)C[C@H](OCCCCO)O1)N1CCN(Cc2ccccc2)CC1,i,i,-0.44,i,-11,i,i,i,i
Cc1cccc(NC(=O)c2ccc(NC(C)c3ccccc3)c([N+](=O)[O-])c2)n1 (stereo unspecified),i,i,0.83,i,2,i,x,x,x
Cc1ccc(CCNC(=O)CSCc2ccc(F)cc2)cc1,i,i,-3.1,i,-4,i,i,i,i
CCOC(=O)c1c(NC(=O)C(C)Sc2cn(C)c3ccccc23)sc2c1CCC2 (stereo unspecified),i,i,0.63,i,-15,i,i,i,i
CC1CCCC(NC(=O)CN2CCN(S(=O)(=O)c3cccs3)CC2)C1C (stereo unspecified),x,x,x,x,x,i,x,x,x
Cc1ccccc1/C=N/NC(=O)c1ccc(-n2cnnn2)cc1,x,x,x,x,x,i,x,x,x
CCc1nnc(NS(=O)(=O)c2ccc(N/C=C\C(=O)c3ccc(C)cc3)cc2)s1,i,i,1.2,i,-6,i,x,x,x
COC(=O)CC1(C(=O)OC)Oc2ccc(Br)cc2C(=O)N1c1cc(Cl)c(Cl)cc1Cl (stereo unspecified),-8.6*,i,0.47,i,-11,i,25%*,i,42%*
Cc1ccc(/C=N/NC(=O)c2ccccc2OCc2cccc(Br)c2)o1,-10*,i,-1.3,i,-11,i,30%*,i,i
CC1CCC(C(C)C)C(OC(=O)Cn2nnc3c(cnn3-c3ccccc3)c2=O)C1 (stereo unspecified),i,i,-1.3,i,-20,i,x,x,x
CC(C)(C)c1ccc(CN2N=C(/C=C/c3ccccc3)CCC2=O)cc1,i,i,0.11,i,-10,i,i,i,i
Cc1ccc(N2CC(C)Cn3c2nc2c3c(=O)[nH]c(=O)n2C)cc1C (stereo unspecified),i,i,-0.07,i,-10,i,x,x,x
O=C(NC(=S)N1CCCCC1CO)c1cccs1 (stereo unspecified),x,x,x,x,x,i,x,x,x
O=C(CN1CCN(c2ccccc2Cl)CC1)NC1CCCc2ccccc21 (stereo unspecified),i,i,0.3,i,-10,i,i,i,i
Clc1ccc(/C=N/NC(=Nc2ccccc2)c2ccccn2)c(Cl)c1,i,i,-0.61,i,-8,i,i,i,i
COc1ccccc1-c1nc(C#N)c(N2CCc3ccccc3C2)o1,-21*,i,-0.41,i,-15,-13*,67%*,i,i
COc1ccc(CC(=O)NC2CC(C)(C)NC(C)(C)C2)cc1OC,i,i,2.1,i,-4,i,x,x,x
COc1ccc(OC)c(Nc2ncnc3sc(-c4ccccc4)cc23)c1,-11*,i,-0.05,i,-9,i,i,i,32%*
C=CCOc1ccc(/C=N/NC(=O)C(=O)Nc2ccccn2)cc1OC,i,i,0.48,i,-3,i,x,x,x
CN1CCN(CC(=O)Nc2ccccc2Sc2ccccc2)CC1,i,i,-2.8,i,-4,i,x,x,x
COc1ccccc1CNC(=O)c1ccc2c(=O)n(CCCN3CCCC3=O)c(=S)[nH]c2c1,i,i,0,i,-5,i,x,x,x
COc1cccc(CN(C)C(=O)CNC(=O)c2sc3ccccc3c2Cl)c1OC,i,i,-0.56,i,-14,i,i,i,i
SMILES,KCNK9 inh,KCNQ1 block,Kir21 block,KCNQ1 pot,hERG rescue,KCNK3 inh,KCNK9 inh conf,Kir2-1 spec,HEK293 Tl ctr
CCc1ccc(N(C(=O)c2snc(C(N)=O)c2N)C(C(=O)NCC2CCCO2)c2ccco2)cc1 (stereo unspecified),i,i,-0.02,i,-11,i,x,x,x
Cc1ccc(Cl)cc1N1CCN(CC(=O)NC2CCCc3ccccc32)CC1 (stereo unspecified),i,i,0.01,i,-5,i,i,i,i
COc1cc(/C=N/OCC(=O)NC23CC4CC(CC(C4)C2)C3)ccc1OCc1ccccc1,i,i,-1.1,i,-5,i,i,i,26%*
CCc1cccc(CC)c1NC(=O)COC(=O)c1cccc(S(=O)(=O)N2CCc3ccccc3C2)c1,-9.1*,i,-2.6,i,-7,i,56%*,i,34%*
CC(=O)Nc1ccc(C(=O)OCC(=O)NC2CCCCCCC2)cc1,i,i,-0.86,i,-7,i,x,x,x
Cc1cc(OCc2cc(C(=O)N(C)CCCN3CCOCC3)no2)cc(C)c1Cl,i,i,-1.3,i,-11,i,x,x,x
C=CCc1ccc(O)c(-c2ccc(O)c(CC=C)c2)c1,-18*,i,-2.6,i,-17,i,76%*,i,42%*
Cc1cc(Nc2ccccc2)n(-c2ccc(C(=O)O)cc2)n1,i,i,-0.01,i,2,i,x,x,x
Oc1ccc(Br)cc1/C=N/n1c(-c2ccccc2)n[nH]c1=S,i,i,1.2,i,-12,i,x,x,x
O=C(NC1CCCCCC1)c1ccc([N+](=O)[O-])s1,x,x,x,x,x,i,x,x,x
Cc1c(C(=O)OCC(=O)c2c(N)n(CC(C)C)c(=O)n(C)c2=O)oc2ccccc12,i,i,-1.2,i,-14,i,i,i,i
COc1ccc2nc(NC(=O)C3CCN(C(=O)c4ccco4)CC3)sc2c1,i,i,-0.16,i,-4,i,x,x,x
